Source: article PMC3516907 (ChemMedChem, 2010)

How the values were obtained:
ER in MCF7 cells = assay: ER degradation in MCF7 cells by immunofluorescence; type: cell-based, human
Procedure, shortened: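 MCF7 cells were grown on ethanol/UV-sterilised coverslips for 24 h, then switched to phenol-red-free RPMI with 5% charcoal/dextran-treated FBS. Compounds were diluted in this medium from a DMSO vehicle and applied for 48 h. Cells were fixed in 4% PFA, permeabilised with 0.2% Triton X-100, and blocked in 10% goat serum/0.1% BSA in PBST. Staining used anti-ER with an Alexa Fluor 488 secondary and DAPI mounting, imaged by inverted fluorescence microscopy.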

[1] = tested on: endogenous ER in MCF7 breast cancer cells; assay: ER degradation in MCF7 cells by western blotting; type: cell-based, human; conditions: with/without proteasome inhibitor epoxomicin (Fig 3B)
Procedure, shortened: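 MCF7 cells at 70% confluence, held at least 24 h in RPMI with 5% charcoal-dextran FBS, were treated 48 h (DMSO vehicle). Lysis was 1 h on ice in Tris/NaCl/NP40/Triton X-100 buffer with protease inhibitors, with Bradford protein assay. Equal protein ran on 10% SDS-PAGE and was blotted to PVDF. Anti-ER was applied overnight at 4°C, secondary 1 h at room temperature. Detection was ECL/film, reprobed for β-actin loading.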

Compound	ER signal by immunofluorescence on co-treatment with epoxomicin (ER in MCF7 cells; 48h, 25 μM PROTACs or 10 nM E2 plus epoxomicin (Fig 3A bottom row))	proteasome dependence of ER degradation (western blot) [1]	ER signal (green, FITC) by immunofluorescence vs DMSO control (ER in MCF7 cells; 48h treatment, 25 μM PROTACs, 10 nM E2 (Fig 3A top row))
C[C@]12CC[C@@H]3c4ccc(O)cc4CC[C@H]3[C@@H]1CC[C@@H]2O [E2, 17β-estradiol]	blocked by co-treatment with epoxomicin	confirmed via western blotting	
-Leu-Ala-Pro^OHTyr-Ile-Bzl [PROTAC 24]		confirmed via western blotting	attenuation of ER signal (green) was observed
